Data as given in paper PMC3346673 (Toxicological and environmental chemistry, 2012).
Like-named read-outs stand apart in the source and are kept apart here.

Assays:
[1] = test system: Salmonella typhimurium strains TA1537, TA98, TA100, and TA1535; experiment: Ames test for mutagenic activity; format: cell-based; conditions: reversion of mutations in the histidine operon
[2] = Hydroxyl radical absorbance capacity; conditions: Trolox equivalency
rats = experiment: 28 day repeated oral dose toxicity study with clinical chemistry and hematology; format: in vivo, rat (Wistar); conditions: for Ca^2+ / Cl^− / HCT / HGB / K^+ / Mg^2+ / Na^+ / Phosphorus / RBC: mean
Outline: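 Male and female Wistar rats, 10 of each sex per group, gavaged daily for 28 days with the test compound suspended in corn oil at 0, 0.1, 0.5 or 1.0 g kg−1 body weight day−1.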

[3] = Metabolic profiling with rat liver microsomes; format: in vitro ADME; conditions: incubation with rat liver microsomes, MS identification
Outline: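 Test compound incubated with human or rat liver microsomes. Products separated by HPLC and identified by electrospray MS and MS:MS, using information-dependent acquisition on the parent ion, enhanced product ion scans, and linear ion trap scanning of trapped fragments.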

[4] = Oral absorption, plasma pharmacokinetics after oral gavage; format: in vivo, rat (Sprague-Dawley); conditions: for Tmax / half-life: male, Sprague-Dawley, rat, plasma, po
[5] = test system: aortic endothelial membranes in culture; conditions: aortic endothelial membranes in culture ref Secor et al. 2011; cited from earlier work
[6] = Biodistribution of NBMI in plasma and tissues after oral gavage; format: in vivo, rat (Sprague Dawley); conditions: for concentration at 1 h / concentration at 2 h / concentration at 8 h / concentration at 24 h: male, Sprague Dawley, rat, 100 mg kg^−1
Outline: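 Twelve-hour-fasted male Sprague-Dawley rats were gavaged with 100 mg kg−1 test compound in corn oil, three per time point. Jugular-cannula blood was taken at 1, 2, 8 and 24 h into heparin and spun at 4°C; tissues were excised and weighed. Samples were DTT-reduced, then analysed by LC-MS:MS: Synergi Polar RP column, ammonium formate pH 3.5/acetonitrile gradient, ESI MRM.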

rats injected with HgCl2 = format: in vivo, rat (Harlan Sprague-Dawley); conditions: for mercury concentration in feces / mercury concentration in urine: 5 day collection, mean ± SEM
Outline: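 Mature male Harlan Sprague-Dawley rats (389–397 g), four groups of six, housed in pairs. HgCl2 was given sc at 4.06 mg kg−1 in saline under brief isoflurane. Test compound (42.3 mg kg−1, DMSO plus PBS) was given sc 20–30 min later. Non-recipients got saline, so each rat had two injections. Rats were weighed before treatment and before day-6 sacrifice; organs were blotted and weighed. Behaviour was recorded.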

[7] = 0.1, 0.5 and 1.0 g kg^−1 day^−1 gavage, 28 days
[8] = females, 100 mg kg^−1, end of 28 day daily dosing
[9] = females, 500 mg kg^−1, end of 28 day daily dosing
[10] = females, 1000 mg kg^−1, end of 28 day daily dosing
[11] = males, 100 mg kg^−1, end of 28 day daily dosing
[12] = males, 500 mg kg^−1, end of 28 day daily dosing
[13] = males, 1000 mg kg^−1, end of 28 day daily dosing
[14] = Group 2 NBMI only, sc 42.3 mg kg^−1, mean ± St Dev
[15] = Group 4 HgCl2 (4.06 mg kg^−1 sc) + NBMI (42.3 mg kg^−1 sc), mean ± St Dev

With `O=C(NCCS)c1cccc(C(=O)NCCS)c1` [NBMI, N,N′-bis(2-mercaptoethyl)isophthalamide] the “mutagenicity, Ames analysis” value [1] was “non-mutagenic”, the HORAC score [2] was 299,000 Trolox units 100g^−1 and the “deaths and clinical signs” value (rats; [7]) was “No deaths or abnormal weight loss, ataxia, loss of appetite”. For the same compound, the “microscopic and histological analysis of organs” value (rats; [7]) was “None of their organs displayed changes indicating toxic effects”, the spleen finding (rats; [7]) was “mild to moderate B-cell proliferation” and the “Ca^2+” value (rats; [8]) was 10.78 mg/dL. For the same compound, the “Cl^−” value (rats; [8]) was 103 meq L^−1, the HCT (rats; [8]) was 43.7% and the HGB (rats; [8]) was 15.2 gm DL^−1. For the same compound, the “K^+” value (rats; [8]) was 4.81 meq L^−1, the “Mg^2+” value (rats; [8]) was 2.64 meq L^−1 and the “Na^+” value (rats; [8]) was 142 meq L^−1. For the same compound, the Phosphorus (rats; [8]) was 7.82 mg/dL, the RBC (rats; [8]) was 8.0 mill UL^−1 and the “Ca^2+” value (rats; [9]) was 10.89 mg/dL. The “Cl^−” value (rats; [9]) was 105 meq L^−1, the HCT (rats; [9]) was 42% and the HGB (rats; [9]) was 15 gm DL^−1. The “K^+” value (rats; [9]) was 5.08 meq L^−1, the “Mg^2+” value (rats; [9]) was 2.72 meq L^−1 and the “Na^+” value (rats; [9]) was 143 meq L^−1. For the same compound, the Phosphorus (rats; [9]) was 8.15 mg/dL, the RBC (rats; [9]) was 8.0 mill UL^−1 and the “Ca^2+” value (rats; [10]) was 10.84 mg/dL. For the same compound, the “Cl^−” value (rats; [10]) was 105 meq L^−1, the HCT (rats; [10]) was 40% and the HGB (rats; [10]) was 14 gm DL^−1. The “K^+” value (rats; [10]) was 4.89 meq L^−1, the “Mg^2+” value (rats; [10]) was 2.82 meq L^−1 and the “Na^+” value (rats; [10]) was 144 meq L^−1. For the same compound, the Phosphorus (rats; [10]) was 8.49 mg/dL, the RBC (rats; [10]) was 7.6 mill UL^−1 and the “Ca^2+” value (rats; [11]) was 10.64 mg/dL. For the same compound, the “Cl^−” value (rats; [11]) was 105 meq L^−1, the HCT (rats; [11]) was 46.2% and the HGB (rats; [11]) was 15.6 gm DL^−1. For the same compound, the “K^+” value (rats; [11]) was 4.83 meq L^−1, the “Mg^2+” value (rats; [11]) was 2.58 meq L^−1 and the “Na^+” value (rats; [11]) was 143 meq L^−1. The Phosphorus (rats; [11]) was 8.23 mg/dL, the RBC (rats; [11]) was 8.7 mill UL^−1 and the “Ca^2+” value (rats; [12]) was 10.6 mg/dL. The “Cl^−” value (rats; [12]) was 104 meq L^−1, the HCT (rats; [12]) was 45.1% and the HGB (rats; [12]) was 15.2 gm DL^−1. For the same compound, the “K^+” value (rats; [12]) was 5.03 meq L^−1, the “Mg^2+” value (rats; [12]) was 2.62 meq L^−1 and the “Na^+” value (rats; [12]) was 144 meq L^−1. The Phosphorus (rats; [12]) was 8.42 mg/dL, the RBC (rats; [12]) was 8.3 mill UL^−1 and the “Ca^2+” value (rats; [13]) was 10.53 mg/dL. The “Cl^−” value (rats; [13]) was 106 meq L^−1, the HCT (rats; [13]) was 45.5% and the HGB (rats; [13]) was 15.5 gm DL^−1. For the same compound, the “K^+” value (rats; [13]) was 5.15 meq L^−1, the “Mg^2+” value (rats; [13]) was 2.56 meq L^−1 and the “Na^+” value (rats; [13]) was 143 meq L^−1. For the same compound, the Phosphorus (rats; [13]) was 8.84 mg/dL, the RBC (rats; [13]) was 8.5 mill UL^−1 and the metabolites detected [3] was “only two NBMI modified structures”. The Tmax ([4]; 7 mg/kg) was 2.3 ± 1.2 h, the half-life ([4]; 7 mg/kg) was 5.47 ± 1.75 h and the Tmax ([4]; 35 mg/kg) was 2.3 ± 1.2 h. The half-life ([4]; 35 mg/kg) was 5.6 ± 1.02 h, the “absorbance of NBMI into plasma from oral dose” value ([4]; oral 7 mg kg^−1, estimated against iv 1 mg kg^−1) was 13 ± 5.9% and the “absorbance of NBMI into plasma from oral dose” value ([4]; oral 35 mg kg^−1, estimated against iv 1 mg kg^−1) was 15 ± 3.6%. For the same compound, the “prevention of damage induced by mercury exposure” value [5] was “very effective prevention of the damage induced by mercury exposure”, the “toxicity on membrane integrity” value [5] was “no toxicity on membrane integrity” and the concentration at 1 h ([6]; bone marrow, po) was 12.5 ± 7.4 ng/g. For the same compound, the concentration at 2 h ([6]; bone marrow, po) was 65.7 ± 51.6 ng/g, the concentration at 8 h ([6]; bone marrow, po) was 6.88 ± 0.62 ng/g and the concentration at 24 h ([6]; bone marrow, po) was 3.76 ± 0.77 ng/g. It also gave a concentration at 1 h ([6]; brain, po) of 6.1 ± 2.6 ng/g, a concentration at 2 h ([6]; brain, po) of 51.8 ± 43.9 ng/g and a concentration at 8 h ([6]; brain, po) of 2.57 ± 0.34 ng/g. For the same compound, the concentration at 24 h ([6]; brain, po) was 2.09 ± 0.41 ng/g, the concentration at 1 h ([6]; kidney, po) was 61.3 ± 42.7 ng/g and the concentration at 2 h ([6]; kidney, po) was 145 ± 89.9 ng/g. For the same compound, the concentration at 8 h ([6]; kidney, po) was 45.1 ± 3.4 ng/g, the concentration at 24 h ([6]; kidney, po) was 36.9 ± 3.7 ng/g and the concentration at 1 h ([6]; liver, po) was 165 ± 144 ng/g. It also gave a concentration at 2 h ([6]; liver, po) of 272 ± 274 ng/g, a concentration at 8 h ([6]; liver, po) of 23.3 ± 2.2 ng/g and a concentration at 24 h ([6]; liver, po) of 14.2 ± 2.3 ng/g. The concentration at 1 h ([6]; plasma, po) was 588 ± 90 ng/mL, the concentration at 2 h ([6]; plasma, po) was 883 ± 216 ng/mL and the concentration at 8 h ([6]; plasma, po) was 391 ± 14 ng/mL. It also gave a concentration at 24 h ([6]; plasma, po) of 118 ± 29 ng/mL, a concentration at 1 h ([6]; small intestine, po) of 7430 ± 3200 ng/g and a concentration at 2 h ([6]; small intestine, po) of 8530 ± 5320 ng/g. It also gave a concentration at 8 h ([6]; small intestine, po) of 1560 ± 826 ng/g, a concentration at 24 h ([6]; small intestine, po) of 1040 ± 396 ng/g and a concentration at 1 h ([6]; spleen, po) of 12.1 ± 5.2 ng/g. It also gave a concentration at 2 h ([6]; spleen, po) of 153 ± 129 ng/g, a concentration at 8 h ([6]; spleen, po) of 16.8 ± 1.5 ng/g and a concentration at 24 h ([6]; spleen, po) of 12.7 ± 2.7 ng/g. The concentration at 1 h ([6]; subcutaneous fat, oral) was 420 ± 419 ng/g, the concentration at 2 h ([6]; subcutaneous fat, oral) was 683 ± 531 ng/g and the concentration at 8 h ([6]; subcutaneous fat, oral) was 17.3 ± 7.4 ng/g. The concentration at 24 h ([6]; subcutaneous fat, oral) was 7 ± 0.7 ng/g, the “clearance from the body from peak values within 24 hours of ingestion” value ([6]; oral gavage) was “about 90%” and the “time of highest concentration in plasma and all tissues” value ([6]; post ingestion, oral gavage) was 2 h. For the same compound, the “Body Mass Post Treatment” value (rats injected with HgCl2; [14]) was 374.4 ± 27.7 g, the “Organ Mass Brain (Post Treatment)” value (rats injected with HgCl2; [14]) was 1.85 ± 0.04 g and the “Organ Mass Kidney (Post Treatment)” value (rats injected with HgCl2; [14]) was 2.80 ± 0.56 g. The “Organ Mass Liver (Post Treatment)” value (rats injected with HgCl2; [14]) was 11.7 ± 1.8 g, the “clinically observed toxic effects” value (rats injected with HgCl2; Group 4 Hg + NBMI versus Hg Only) was “exhibited no signs of discomfort” and the “Body Mass Post Treatment” value (rats injected with HgCl2; [15]) was 356.9 ± 46.8 g. For the same compound, the “Organ Mass Brain (Post Treatment)” value (rats injected with HgCl2; [15]) was 1.88 ± 0.10 g, the “Organ Mass Kidney (Post Treatment)” value (rats injected with HgCl2; [15]) was 3.88 ± 0.69 g and the “Organ Mass Liver (Post Treatment)” value (rats injected with HgCl2; [15]) was 11.0 ± 2.1 g. For the same compound, the “mercury concentration in feces” value (rats injected with HgCl2; Hg and NBMI group) was 23447±4877 Ppb, the “mercury concentration in urine” value (rats injected with HgCl2; Hg and NBMI group) was 242±52.7 Ppb and the “mercury concentration in feces” value (rats injected with HgCl2; NBMI Only group) was 110±30 Ppb. For the same compound, the “mercury concentration in urine” value (rats injected with HgCl2; NBMI Only group) was 0.30±0.1 Ppb and the “effect on organ mercury levels” value (rats injected with HgCl2; single sc dose of NBMI, organs 5-6 days after injection) was “did not reduce the mercury levels in the organs”.
